Where only a bound is given, the exact number is not on record here.

One may read the IC50 as the midpoint of a concentration-inhibition curve.

The target of assay [1] is Dual specificity tyrosine-phosphorylation-regulated kinase 1A (Rattus norvegicus, UniProt Q63470). Kind of assay: Inhibition of rat recombinant GST-tagged DYRK1A expressed in Escherichia coli using KKISGRLSPIMTEQ as substrate and [gamma32P]ATP after 30 mins by scintillation counting. Summed up: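 Rat DYRK1A, expressed in E. coli as a GST fusion and purified on glutathione-agarose. Blanks subtracted. Activity given as % of uninhibited maximum. DMSO dilution controls.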

Assay [2] deals with Glycogen synthase kinase-3 (Sus scrofa, UniProt B2LUN4+I6LNT8). Kind of assay: Inhibition of pig GSK3alpha/beta isolated from brain using YRRAAVPPSPSLSRHSSPHQpSEDEEE as substrate and [gamma32P]ATP after 30 mins by scintillation counting. Summed up:
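Assay run at 30 °C in one of two buffers: buffer A (Tris-HCl pH 7.5 with MgCl2, EGTA, DTT, heparin) or buffer B (Mops pH 7.2 with beta-glycerophosphate, EGTA, MgCl2, DTT, vanadate). Peptide substrate. Blank values subtracted and activity expressed as % of maximal, uninhibited activity. Controls with matching DMSO dilutions.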

In assay [3] the target is Cyclin-dependent kinase 5/CDK5 activator 1 (Homo sapiens, UniProt Q00535). Kind of assay: Inhibition of human recombinant GST-tagged CDK5/p25 expressed in Escherichia coli using histone H1 as substrate and [gamma32P]ATP after 30 mins by scintillation counting.
Assay [4] can be described thus: Inhibition of pig CK1delta/epsilon isolated from brain using RRKHAAIGpSAYSITA as substrate and [gamma32P]ATP after 30 mins by scintillation counting. Also noted: species or system Sus scrofa.
The target in assay [5] is Dual specificity protein kinase CLK1 (Homo sapiens, UniProt P49759). Kind of assay: Inhibition of human recombinant GST-tagged CLK1 expressed in Escherichia coli using GRSRSRSRSRSR as substrate and [gamma32P]ATP after 30 mins by scintillation counting.
Dual specificity protein kinase CLK1, sequence (P49759 whole entry): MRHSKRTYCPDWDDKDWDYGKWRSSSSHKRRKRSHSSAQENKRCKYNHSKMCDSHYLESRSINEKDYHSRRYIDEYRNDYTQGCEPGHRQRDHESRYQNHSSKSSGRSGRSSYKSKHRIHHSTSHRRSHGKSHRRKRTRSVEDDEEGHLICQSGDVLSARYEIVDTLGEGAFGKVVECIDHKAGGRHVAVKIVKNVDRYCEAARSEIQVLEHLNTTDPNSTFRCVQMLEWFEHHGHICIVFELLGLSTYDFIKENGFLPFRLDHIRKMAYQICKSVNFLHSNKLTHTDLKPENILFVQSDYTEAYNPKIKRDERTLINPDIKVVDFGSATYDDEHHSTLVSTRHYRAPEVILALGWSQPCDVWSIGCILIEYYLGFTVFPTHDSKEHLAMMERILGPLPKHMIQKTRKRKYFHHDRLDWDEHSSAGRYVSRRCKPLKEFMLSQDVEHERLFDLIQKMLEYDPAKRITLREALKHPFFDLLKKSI

Cyclin-dependent kinase 5/CDK5 activator 1, sequence (Q00535 whole entry): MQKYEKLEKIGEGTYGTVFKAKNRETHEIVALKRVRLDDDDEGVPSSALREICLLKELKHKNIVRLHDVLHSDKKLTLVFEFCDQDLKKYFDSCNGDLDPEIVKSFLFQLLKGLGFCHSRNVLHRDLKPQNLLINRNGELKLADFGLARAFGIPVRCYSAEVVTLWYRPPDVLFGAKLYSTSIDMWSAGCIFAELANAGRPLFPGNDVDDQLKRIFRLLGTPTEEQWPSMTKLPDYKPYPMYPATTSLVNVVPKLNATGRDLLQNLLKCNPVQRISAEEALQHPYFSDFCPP
Cyclin-dependent kinase 5/CDK5 activator 1, sequence (Q15078 whole entry, further chain): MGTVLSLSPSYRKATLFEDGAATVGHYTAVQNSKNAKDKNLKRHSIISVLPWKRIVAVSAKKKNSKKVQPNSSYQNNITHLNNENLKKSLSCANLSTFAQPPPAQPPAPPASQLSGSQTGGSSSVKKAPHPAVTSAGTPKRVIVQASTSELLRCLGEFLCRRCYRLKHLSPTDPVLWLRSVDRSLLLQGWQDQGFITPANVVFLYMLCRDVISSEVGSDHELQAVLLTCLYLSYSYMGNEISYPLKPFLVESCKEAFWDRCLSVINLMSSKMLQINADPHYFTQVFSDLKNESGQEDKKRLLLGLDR

For the compound `Nc1ncnc2c1sc1ccccc12`, the IC50 was 5.1 µM in assay [1], above 10 µM in assay [2], 5.2 µM in assay [3] and 0.79 µM in assay [4].

For the compound `c1ccc(Nc2ncnc3c2sc2ccccc23)cc1`, the IC50 in assay [1], in assay [2], in assay [3] and in assay [4] was above 10 µM each time.

As for `COc1ccc(Nc2ncnc3c2sc2ccccc23)cc1`, the half-maximal inhibitory concentration (IC50) in assay [1], in assay [2], in assay [3] and in assay [4] was above 10 µM throughout.

In the case of `COc1ccc(Nc2ncnc3c2sc2ccccc23)cc1OC`, the IC50 in assay [1] is 3.7 µM; in assay [2], above 10 µM; in assay [3] it was above 10 µM; in assay [4], above 10 µM.

With `COc1cc(Nc2ncnc3c2sc2ccccc23)cc(OC)c1`, the IC50 in assay [1], in assay [2], in assay [3] and in assay [4] was above 10 µM in each case.

Consider `COc1cc(Nc2ncnc3c2sc2ccccc23)cc(OC)c1OC`, for which the half-maximal inhibitory concentration (IC50) in assay [1], in assay [2], in assay [3] and in assay [4] was above 10 µM each time.

`c1ccc2c(c1)sc1c(Nc3ccc4c(c3)OCO4)ncnc12`: the IC50 in assay [1], in assay [2], in assay [3] and in assay [4] was above 10 µM in each case.

As for `c1ccc2c(c1)sc1c(Nc3ccc4c(c3)OCCO4)ncnc12`, the IC50 in assay [1], in assay [2], in assay [3] and in assay [4] was above 10 µM in each case.

On to `Fc1cc(Br)ccc1Nc1ncnc2c1sc1ccccc12`, for which the IC50 in assay [1], in assay [2], in assay [3] and in assay [4] was above 10 µM each time.

Regarding `O=[N+]([O-])c1cc(Nc2ncnc3c2sc2ccccc23)ccc1O`, the IC50 in assay [1], in assay [2], in assay [3] and in assay [4] was above 10 µM each time.

`c1ccc(Nc2ncnc3c2sc2ncccc23)cc1`: the IC50 in assay [1] is above 10 µM; in assay [5], 4.5 µM; in assay [2], above 10 µM; in assay [3] it was above 10 µM; in assay [4] it was 0.18 µM.

With `COc1ccc(Nc2ncnc3c2sc2ncccc23)cc1`, the IC50 in assay [1] is above 10 µM; in assay [5], 3.3 µM; in assay [2], above 10 µM; in assay [3] it was above 10 µM; in assay [4], 0.52 µM.

In the case of `COc1ccc(Nc2ncnc3c2sc2ncccc23)cc1OC`, the IC50 in assay [1] is 2.9 µM; in assay [5], 3.4 µM; in assay [2], above 10 µM; in assay [3], above 10 µM; in assay [4], above 10 µM.

`COc1cc(Nc2ncnc3c2sc2ncccc23)cc(OC)c1`: the IC50 in assay [1], in assay [5], in assay [2], in assay [3] and in assay [4] was above 10 µM in each case.

Turning to `COc1cc(Nc2ncnc3c2sc2ncccc23)cc(OC)c1OC`, the IC50 in assay [1], in assay [5], in assay [2], in assay [3] and in assay [4] was above 10 µM throughout.

Regarding `c1cnc2sc3c(Nc4ccc5c(c4)OCO5)ncnc3c2c1`, the IC50 is above 10 µM in assay [1]; 2.2 µM in assay [5]; above 10 µM in assay [2]; above 10 µM in assay [3]; 0.44 µM in assay [4].

For `c1cnc2sc3c(Nc4ccc5c(c4)OCCO5)ncnc3c2c1`, the IC50 in assay [1], in assay [5], in assay [2], in assay [3] and in assay [4] was above 10 µM throughout.

On to `Fc1cc(Br)ccc1Nc1ncnc2c1sc1ncccc12`, for which the concentration for half-maximal inhibition (IC50) in assay [1] is 0.89 µM; in assay [5], 2.1 µM; in assay [2] it was above 10 µM; in assay [3] it was above 10 µM; in assay [4] it was 0.28 µM.

Take `O=[N+]([O-])c1cc(Nc2ncnc3c2sc2ncccc23)ccc1O`: the IC50 in assay [1], in assay [5], in assay [2], in assay [3] and in assay [4] was above 10 µM in each case.

For `Nc1ncnc2c1sc1cccnc12`, the IC50 was 6 µM in assay [1]; 5.2 µM in assay [5]; above 10 µM in assay [2]; above 10 µM in assay [3]; 1.8 µM in assay [4].

Regarding `c1ccc(Nc2ncnc3c2sc2cccnc23)cc1`, the IC50 is above 10 µM in assay [1]; above 10 µM in assay [5]; above 10 µM in assay [2]; above 10 µM in assay [3]; 1.6 µM in assay [4].

`COc1ccc(Nc2ncnc3c2sc2cccnc23)cc1`: the IC50 in assay [1], in assay [5], in assay [2], in assay [3] and in assay [4] was above 10 µM throughout.

In the case of `COc1ccc(Nc2ncnc3c2sc2cccnc23)cc1OC`, the IC50 is 3.7 µM in assay [1]; above 10 µM in assay [5]; above 10 µM in assay [2]; above 10 µM in assay [3]; above 10 µM in assay [4].

In the case of `COc1cc(Nc2ncnc3c2sc2cccnc23)cc(OC)c1`, the IC50 in assay [1], in assay [5], in assay [2], in assay [3] and in assay [4] was above 10 µM in each case.

Turning to `COc1cc(Nc2ncnc3c2sc2cccnc23)cc(OC)c1OC`, the IC50 was above 10 µM in assay [1]; above 10 µM in assay [5]; above 10 µM in assay [2]; above 10 µM in assay [3]; 4.1 µM in assay [4].

Regarding `c1cnc2c(c1)sc1c(Nc3ccc4c(c3)OCO4)ncnc12`, the IC50 in assay [1], in assay [5], in assay [2], in assay [3] and in assay [4] was above 10 µM in each case.

Consider `c1cnc2c(c1)sc1c(Nc3ccc4c(c3)OCCO4)ncnc12`, for which the IC50 in assay [1], in assay [5], in assay [2], in assay [3] and in assay [4] was above 10 µM each time.

For `Fc1cc(Br)ccc1Nc1ncnc2c1sc1cccnc12`, the IC50 was 7.3 µM in assay [1]; above 10 µM in assay [5]; above 10 µM in assay [2]; above 10 µM in assay [3]; 11 µM in assay [4].

As for `O=[N+]([O-])c1cc(Nc2ncnc3c2sc2cccnc23)ccc1O`, the IC50 was 5.8 µM in assay [1]; above 10 µM in assay [5]; above 10 µM in assay [2]; above 10 µM in assay [3]; 0.12 µM in assay [4].

For `Nc1ncnc2c1sc1nccnc12`, the IC50 is above 10 µM in assay [1], above 10 µM in assay [2], above 10 µM in assay [3] and 2.4 µM in assay [4].

Take `c1ccc(Nc2ncnc3c2sc2nccnc23)cc1`: the IC50 was above 10 µM in assay [1], above 10 µM in assay [2], above 10 µM in assay [3] and 5 µM in assay [4].

Consider `COc1ccc(Nc2ncnc3c2sc2nccnc23)cc1`, for which the IC50 in assay [1], in assay [2], in assay [3] and in assay [4] was above 10 µM each time.

In the case of `COc1ccc(Nc2ncnc3c2sc2nccnc23)cc1OC`, the IC50 in assay [1], in assay [2], in assay [3] and in assay [4] was above 10 µM throughout.

As for `COc1cc(Nc2ncnc3c2sc2nccnc23)cc(OC)c1`, the half-inhibitory concentration (IC50) in assay [1] was above 10 µM; in assay [2], above 10 µM; in assay [3] it was above 10 µM; in assay [4] it was 7.8 µM.

On to `COc1cc(Nc2ncnc3c2sc2nccnc23)cc(OC)c1OC`, for which the IC50 in assay [1], in assay [2], in assay [3] and in assay [4] was above 10 µM throughout.

Turning to `c1cnc2c(n1)sc1c(Nc3ccc4c(c3)OCO4)ncnc12`, the IC50 in assay [1], in assay [2], in assay [3] and in assay [4] was above 10 µM throughout.

For `c1cnc2c(n1)sc1c(Nc3ccc4c(c3)OCCO4)ncnc12`, the IC50 in assay [1], in assay [2], in assay [3] and in assay [4] was above 10 µM in each case.

Consider `Fc1cc(Br)ccc1Nc1ncnc2c1sc1nccnc12`, for which the IC50 in assay [1], in assay [2], in assay [3] and in assay [4] was above 10 µM in each case.

Regarding `O=[N+]([O-])c1cc(Nc2ncnc3c2sc2nccnc23)ccc1O`, the IC50 is above 10 µM in assay [1], above 10 µM in assay [2], above 10 µM in assay [3] and 1.4 µM in assay [4].

Take `Nc1ncnc2c1sc1ncccc12`: the IC50 in assay [1] is 2.8 µM; in assay [5], 0.68 µM; in assay [2], above 10 µM; in assay [3], above 10 µM; in assay [4] it was 0.031 µM.

(Values after ChEMBL document CHEMBL2150914, “Synthesis and biological evaluation of N-arylbenzo[b]thieno[3,2-d]pyrimidin-4-amines and their pyrido and pyrazino analogues as Ser/Thr kinase inhibitors” (Eur J Med Chem, 2012).)
